Compound activity from PubChem.
The list is not random: actives were taken first. Their share in the collection is about 4.3%.
GalR3 antag – antagonists of human GalR3 | hit rate 0.44% among 360,000 | inhibition, % at 3 µM | O60755 | HEK293 GalR3-CNG cAMP membrane potential fluorescence; galR3 body fused to GalR1 C-terminus;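 active = inhibition above the screen-wide average plus 3 SD, cut at about 13% in these data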;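 note: forskolin and galanin both at EC90 stimulate the cells; cAMP rise reported by CNG channel membrane potential dye signal; 0% = forskolin plus galanin with DMSO and 100% = forskolin alone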
TAAR1 agonist – human TAAR1 agonism; Q96RJ0; CHO RD-HGA16 TAAR1, Fluo-8 calcium fluorescence; vehicle wells 0%, saturating PEA agonist 100%; activation, % at 3 µM; hit rate 0.99% among 360,000;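 active = activation above the mean activation of all test compounds in the run plus 3 SD, cut at about 38% in these data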
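Benchmarks: low control DMSO, high control PEA (EC100); System: CHO RD-HGA16 cells carrying human TAAR1 plus Gα16; Detection: Fluo-8 fluorescence, 5 s baseline then 140 s kinetic read; Schedule: 17-24 h plating, Fluo-8 75 min 37 °C, 30 min RT; Read-out basis: % activation from peak over basal fluorescence ratio, DMSO-to-PEA scaled.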
OX1R antag-1 – human HCRTR1 antagonism; O43613; CHO/OX1R cells, Fluo-8 calcium fluorescence, orexin A; inhibition, % at 5 µM; hit rate 0.43% among 330,000;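 active = inhibition above its plate's threshold, mean inhibition of all tested compounds on the plate plus 3 SD, cut at about 37% in these data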;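 note: 0% = orexin A challenge wells and 100% = SB-334867-A antagonist wells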
Target sequence (O43613 whole entry, looked up): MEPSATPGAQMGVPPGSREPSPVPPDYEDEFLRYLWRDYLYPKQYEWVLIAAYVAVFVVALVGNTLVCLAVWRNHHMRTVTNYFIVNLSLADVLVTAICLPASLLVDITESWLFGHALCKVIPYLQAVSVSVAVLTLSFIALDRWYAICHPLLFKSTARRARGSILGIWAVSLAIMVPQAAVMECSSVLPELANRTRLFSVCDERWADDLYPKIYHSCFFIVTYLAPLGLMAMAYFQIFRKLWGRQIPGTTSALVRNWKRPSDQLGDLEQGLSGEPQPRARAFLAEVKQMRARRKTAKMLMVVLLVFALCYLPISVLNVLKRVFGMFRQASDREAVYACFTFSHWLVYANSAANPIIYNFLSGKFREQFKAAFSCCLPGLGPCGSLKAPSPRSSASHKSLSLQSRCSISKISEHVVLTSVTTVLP
OX1R antag-2 – OX1R (human) antagonism; O43613; OX1R-expressing cells, FRET antagonist read-out; inhibition, % at 6.6 µM; hit rate 1.8% among 330,000; AID 485270; in the data active = inhibition mostly above about 38%, no sharp cut-off; inactive = mostly below about 40%;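 note: 0% = agonist challenge alone and 100% = reference antagonist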
CHO parental Ca – counter-screen: ATP calcium response change in parental CHO cells | hit rate 0.63% among 330,000 | inhibition, % at 5.6 µM | AID 463079 | parental CHO-K1, ATP-induced calcium, Fluo-8 fluorescence;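 active = inhibition above that plate's mean sample inhibition plus 3 SD, cut at about 26% in these data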;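 note: 0% = ATP-challenged DMSO wells and 100% = DMSO wells without ATP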
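Assay system – parental CHO cells · Reagent – ATP stimulus · Detection – intracellular calcium via Fluo-8 no-wash fluorescent dye · Evaluation – percent inhibition of ATP-evoked calcium rise, normalized to controls · Controls – ATP wells versus no-ATP DMSO wells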
TAAR1 antagonist – human TAAR1 antagonism; Q96RJ0; CHO RD-HGA16 TAAR1, Fluo-8 calcium fluorescence, antagonist; inhibition, % at 3 µM; hit rate 1.5% among 360,000; AID 624466;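 active = inhibition above a per-plate cutoff, the mean inhibition of test compounds on that plate plus 3 SD, cut at about 49% in these data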;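 note: 0% = DMSO plus EC80 beta-PEA response and 100% = DMSO alone without agonist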
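Material: CHO RD-HGA16 cells bearing hTAAR1; compound dosing: one-point dosing, 3 µM nominal final; schedule: dye loading 75 min at 37 °C, then 30 min room temperature; measured by: calcium fluorescence with Fluo-8; control set: vehicle and agonist controls; replication: n of 1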
OX1R Ca confirm – OX1R (human) antagonism, confirmed; hit rate 38% among 1,100; CHO/OX1R cells, orexin A calcium Fluo-8 fluorescence; shares compounds with OX1R antag-1; inhibition, % at 5 µM; in the data active = inhibition above about 29%;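 note: 0% = agonist challenge alone and 100% = reference antagonist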
CHO Ca counter – counter-screen: parental CHO calcium response change, triplicate; shares compounds with OX1R antag-1; hit rate 9.3% among 1,100; AID 492965; parental CHO-K1, ATP-induced calcium, Fluo-8 fluorescence; inhibition, % at 5.6 µM;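 active = inhibition above a per-plate limit, the mean inhibition of that plate's test compounds plus 3 SD, cut at about 25% in these data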;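 note: 0% = ATP challenge with DMSO and 100% = DMSO without ATP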
OX1R HTRF conf – OX1R (human) antagonism, HTRF confirmed. hit rate 49% among 1,800. inhibition, % at 6.6 µM. OX1R-expressing cells, HTRF antagonist assay. shares compounds with OX1R antag-2; in the data active = inhibition above about 55%;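 note: CHO cells expressing OX1R stimulated with orexin A at about EC80; 0% = agonist challenge alone and 100% = reference antagonist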
CHO-K1 HTRF cnt – signal in parental CHO-K1 cells, OX1R antagonist counter-screen. shares compounds with OX1R antag-2. HTRF counterscreen. inhibition, % at 6.6 µM. hit rate 48% among 1,800; in the data active = inhibition above about 17%;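 note: 0% = agonist challenge with vehicle and 100% = vehicle alone without agonist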
Active calls of the source: *.

How did Cn1cncc1C#Cc1c(C=O)[nH]c2ccccc12 do in these assays?
GalR3 antag: -7.6; TAAR1 agonist: 5.9; OX1R antag-1: 5.6; OX1R antag-2: 6.4; CHO parental Ca: -5.4; TAAR1 antagonist: -4.0

Results for CC(C)[C@H](NC(=O)c1ccc(Cl)c(Cl)c1)C(=O)N1CCC[C@H]1C(=O)NCc1ccccc1 ?
GalR3 antag: -2.8; TAAR1 agonist: 1.9; TAAR1 antagonist: -19.4

Results for COc1ccc(/C=c2\s/c(=C/C(=O)c3ccc(C)cc3)[nH]c2=O)c(OC)c1 ?
GalR3 antag: -2.8; TAAR1 agonist: 11.9; OX1R antag-1: 47.1*; OX1R antag-2: 78.6*; CHO parental Ca: 8.6; TAAR1 antagonist: 44.3; OX1R Ca confirm: 28.5; CHO Ca counter: 1.7; OX1R HTRF conf: 93.1*; CHO-K1 HTRF cnt: 9.6

How did CCN(c1ccc(OC)cc1)S(=O)(=O)c1cc(-c2cc(C)no2)ccc1C(C)C do in these assays?
GalR3 antag: -4.2; TAAR1 agonist: 0.8; OX1R antag-1: 29.4; OX1R antag-2: 31.2; CHO parental Ca: 5.0; TAAR1 antagonist: -18.5; OX1R Ca confirm: -25.1; CHO Ca counter: -10.6

How did Cc1cc(Br)cc2c1NC(=O)C2(c1c(C)n(C)n(-c2ccccc2)c1=O)c1c(C)n(C)n(-c2ccccc2)c1=O do in these assays?
GalR3 antag: 1.8; TAAR1 agonist: 7.0; OX1R antag-1: 31.4; OX1R antag-2: 69.2*; CHO parental Ca: -7.8; TAAR1 antagonist: -35.0; OX1R Ca confirm: 57.0*; CHO Ca counter: -5.8; OX1R HTRF conf: 71.5*; CHO-K1 HTRF cnt: 8.4

Results for Cc1ncc(CO)c2c1Oc1nc(-c3ccccc3F)nc(SCC(=O)N(C)c3ccccc3)c1C2 ?
OX1R antag-1: 31.4; OX1R antag-2: 30.9; CHO parental Ca: -4.0; OX1R Ca confirm: 16.5; CHO Ca counter: -15.6

Results for Cc1nc2c(-c3ccccc3)c(C)nn2c(N)c1-c1ccccc1 ?
GalR3 antag: -4.5; TAAR1 agonist: 12.5; OX1R antag-1: 46.4*; OX1R antag-2: 81.0*; CHO parental Ca: -17.0; TAAR1 antagonist: 19.2; OX1R Ca confirm: 26.9; CHO Ca counter: 5.5; OX1R HTRF conf: 78.6*; CHO-K1 HTRF cnt: 12.4

How did CCCCc1c(-c2ccccc2OC)ncn1CCc1ccc(OC)cc1 do in these assays?
GalR3 antag: -7.4; TAAR1 agonist: 14.1; TAAR1 antagonist: 36.0

Results for CNC(=O)C[C@H]1C(=O)N(c2ccc(OC)cc2)C[C@@H]1CSC ?
GalR3 antag: -4.5; TAAR1 agonist: 0.9; TAAR1 antagonist: 14.7

Results for CN1CCS/C1=C/C=C1\SC(=S)N(CC(=O)O)C1=O ?
GalR3 antag: 1.6; TAAR1 agonist: 32.5; OX1R antag-1: 25.9; OX1R antag-2: 103.7*; CHO parental Ca: 19.6; TAAR1 antagonist: 40.0; OX1R Ca confirm: 13.3; CHO Ca counter: 19.4; OX1R HTRF conf: 63.7*; CHO-K1 HTRF cnt: 102.8*

How did O=C1[C@H](Cc2ccccc2)NCC=CC[C@H](c2ccc(Cl)cc2)N1Cc1ccc(Cl)cc1 do in these assays?
GalR3 antag: -8.8; TAAR1 agonist: 8.8; TAAR1 antagonist: -0.1

Results for O=C(COC(=O)c1cc(-c2ccc(Cl)s2)nc2ccccc12)NCc1ccco1 ?
GalR3 antag: 5.2; TAAR1 agonist: 0.7; OX1R antag-1: 30.7; OX1R antag-2: 56.1*; CHO parental Ca: -15.0; TAAR1 antagonist: -9.9; OX1R Ca confirm: 23.1; CHO Ca counter: -1.1; OX1R HTRF conf: 74.2*; CHO-K1 HTRF cnt: 5.1
